Only some compounds are listed: those with a hit (about 1.9% of all), similar ones and a draw of the others.
SR-BI HDL uptake: inhibitors of mouse SR-BI mediated HDL lipid uptake. Q61009. ldlA[mSR-BI] CHO cells, DiI-HDL uptake fluorescence, 3 h. inhibition, % at 12.5 µM. 320,000 tested, 0.96% active. AID 488896;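 active = mean replicate inhibition of at least 70% and a set share of replicates each scoring 70 or more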;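 also: 0% = median of neutral control wells and 100% = median of positive control wells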
SR-BI uptake up: activators of SR-BI mediated HDL lipid uptake. CHO ldlA[mSR-BI] cells, DiI-HDL uptake fluorescence, 3 h; 100 = double the neutral-control signal. activation, % at 12.5 µM. 320,000 tested, 0.096% active. AID 504775;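 active = mean replicate activation of at least 60% and every replicate at or above 60%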;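 also: 0% = median plate neutral-control signal and 100% = twice that signal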
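system = CHO ldlA[mSR-BI] cells, LDL receptor-null, SR-BI overexpressing | medium = Ham's F12 with 0.5% BSA, HEPES 25 mM, pH 7.4 | probe or stimulus = DiI-HDL 10 µg/mL | compound dosing = single-point compound dose | incubation = compound exposure 3 h, 37 °C | technique = DiI fluorescence, bottom read | read-out = cell-associated DiI fluorescence as measure of HDL uptake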
UBC13 inh: blocks human UBC13 polyubiquitin chain formation | P61088 | TR-FRET | inhibition, % at 20 µM | 330,000 tested, 0.47% active; in the data active = inhibition above about 45%, passing the limit was not always enough
Neddylation inh: inhibitors of human cullin neddylation; 360,000 tested, 0.58% active; TR-FRET cullin neddylation, biochemical; AID 651699; inhibition, % at 25 µM; in the data active = inhibition above about 36%
Target sequence (P61081 whole entry, looked up): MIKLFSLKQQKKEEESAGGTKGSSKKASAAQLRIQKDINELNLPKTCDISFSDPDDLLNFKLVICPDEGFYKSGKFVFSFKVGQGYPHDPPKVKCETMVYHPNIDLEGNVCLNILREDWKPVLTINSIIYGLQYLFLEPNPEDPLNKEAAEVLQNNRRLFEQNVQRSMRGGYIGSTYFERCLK
Target sequence (Q13564 whole entry, looked up): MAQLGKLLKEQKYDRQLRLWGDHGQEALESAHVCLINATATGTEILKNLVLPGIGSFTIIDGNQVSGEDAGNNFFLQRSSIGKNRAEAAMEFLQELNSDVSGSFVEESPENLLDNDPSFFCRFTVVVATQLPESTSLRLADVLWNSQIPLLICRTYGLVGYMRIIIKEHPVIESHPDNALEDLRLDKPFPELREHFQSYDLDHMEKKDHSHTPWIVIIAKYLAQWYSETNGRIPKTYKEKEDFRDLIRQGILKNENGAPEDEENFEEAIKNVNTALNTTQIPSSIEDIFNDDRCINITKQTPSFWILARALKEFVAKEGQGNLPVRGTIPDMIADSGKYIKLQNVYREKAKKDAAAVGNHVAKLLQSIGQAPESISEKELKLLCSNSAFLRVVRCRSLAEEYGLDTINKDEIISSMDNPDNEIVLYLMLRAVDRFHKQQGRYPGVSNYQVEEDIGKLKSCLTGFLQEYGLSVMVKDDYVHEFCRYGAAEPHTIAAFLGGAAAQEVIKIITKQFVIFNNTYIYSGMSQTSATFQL
Casp3 counter: caspase-3 inhibition (UBC13 counter-screen); shares compounds with UBC13 inh; Recombinant caspase-3, Caspase-Glo 3/7 luminescence, 60 min; inhibition, % at 20 µM; 1,400 tested, 4% active; AID 488856;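 active = mean inhibition across replicates above about 26%, limit read from the data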;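 also: plate controls were DMSO with caspase-3 for no effect and DMSO wells lacking enzyme for full effect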
UBC13 conf: confirmation of human UBC13 polyubiquitin inhibitors. 1,400 tested, 68% active. shares compounds with UBC13 inh. inhibition, % at 10 µM. UBC13 polyubiquitination, TR-FRET, biochemical; in the data active = inhibition above about 45%
Numbers without * were called inactive; i = inactive; ? = inconclusive; · = no result given.

SMILES	SR-BI HDL uptake	SR-BI uptake up	UBC13 inh	Neddylation inh	Casp3 counter	UBC13 conf
Cn1c(SCC(=O)NCc2ccccc2)ncc(C(=O)Nc2ccccc2)c1=O	18	-18	63*	-21	96*	62*
O=C(COC(=O)c1cc(Br)ccc1O)Nc1cccnc1Cl	-10	10	47*	-184	0	?
CCCOc1ccc(-c2c(C(=O)N/N=C/c3ccc(OCC)cc3)nnn2-c2nonc2N)cc1	62	-62	-13	8	·	·
CCC(=O)NC(C)c1cc(Cl)c2ccccc2c1O (stereo not given)	-3	3	51*	·	0	34
CCN(CC)CCNC(=O)c1cc2c(s1)-c1ccccc1SC2	-17	17	50*	·	-4	53*
O=C(CSc1nc2ccsc2c(=O)n1Cc1ccc(C(=O)O)cc1)NCc1ccco1	-21	21	61*	2	1	60*
COc1cc(OC)c2c(-c3ccccc3)cc(=O)oc2c1C(CCN1CCCC1)c1ccc2c(c1)OCO2 (stereo not given)	-4	4	52*	5	3	32
CC(C)(Cc1ccccc1)/[N+]([O-])=C\c1ccc(C(F)(F)F)cc1	25	-25	-4	-14	·	·
Cn1c(SCC(=O)NCC2CCCO2)ncc(C(=O)Nc2ccccc2)c1=O (stereo not given)	-10	10	69*	29	96*	66*
COc1ccc(CCNC(=O)c2ccc(Br)o2)cc1Br	·	·	·	-15	·	·
COc1cc(/C=N\NC(=O)c2ccc(Cn3nc([N+](=O)[O-])c(Cl)c3C)o2)ccc1O	46	-46	1	-34	·	·
C=CCCCCCCCCC(=O)N1CCN(c2cc3c(cc2F)c(=O)c(C(=O)O)cn3CC)CC1	59	-59	47*	-37	-2	16
Cc1c(CCOC(=O)c2ccc(Cl)cc2Cl)sc[n+]1CC(=O)c1ccc(Br)cc1	33	-33	67*	-14	1	67*
CNC(=O)COC(=O)/C=C/c1cn(-c2ccccc2)nc1-c1ccc(C)o1	·	·	55*	·	0	44
CCCCCC[N+](C)(C)CCSSCC[N+](C)(C)CCCCCC	5	-5	15	0	·	·
CC(C)N1C(=O)C(=O)N(CC(=O)N(C)c2ccccc2)C1=O	-7	7	4	-11	·	·
CS(=O)(=O)N1CCc2cc(C(=O)OCC(=O)c3ccccc3)ccc21	-6	6	4	0	·	·
O=C(NCc1ccccn1)c1ccccc1OCc1ccccc1Cl	·	·	·	-2	·	·
COc1ccccc1Nc1nc(-c2sc(NC(=O)c3ccccc3)nc2C)cs1	59	-59	30	-23	·	·
COc1ccc(OCc2cc(C(=O)N3CCCC(CO)C3)no2)c2ccccc12 (stereo not given)	4	-4	-2	0	·	·
Nc1c(C(=O)N/N=C/c2ccc(Cl)cc2)cnn1-c1ccccc1	9	-9	3	3	·	·
CN(C)CCNc1ncnc2c1sc1nc(-c3ccccc3)c3c(c12)CCCC3	-17	17	62*	1	2	103*
COc1ccc(-c2cc3c(=O)n(CC(=O)NCCCN4CCC(N5CCCCC5)CC4)nc(C)n3n2)cc1	3	-3	71*	·	-1	34
COc1cc(OCc2ccc(C)cc2)ccc1CNC[C@H]1O[C@@H](n2cnc(C(N)=O)n2)[C@H](O)[C@@H]1O	-20	20	·	3	·	·
C=CCN1C(=O)C(Cc2ccc(OC)cc2)SC1=Nc1ccc(C(=O)O)cc1 (stereo not given)	-7	7	2	1	·	·
SMILES	SR-BI HDL uptake	SR-BI uptake up	UBC13 inh	Neddylation inh	Casp3 counter	UBC13 conf
C#CCOCCOCCOCCNc1nc(N2CCN(C(=O)[C@H]([C@@H](C)CC)n3cc([C@@H](N)Cc4ccc(O)cc4)nn3)CC2)nc(N2CCN(C(=O)[C@H](Cc3ccc(O)cc3)n3cc([C@@H](N)CC(C)C)nn3)CC2)n1	2	-2	45*	-14	-4	29
COc1cc(OC)c(C(=O)OC(C)C(=O)NCc2ccc3c(c2)OCO3)cc1OC (stereo not given)	3	-3	9	3	·	·
O=C(/C=C/c1cccc(Cl)c1)OCC(=O)c1ccc[nH]1	·	·	·	-1	·	·
C#CCOCCOCCOCCNc1nc(N2CCN(C(=O)[C@H](CCCCN)n3cc([C@@H](N)[C@H](C)CC)nn3)CC2)nc(N2CCN(C(=O)[C@H](CCC(=O)O)n3cc([C@@H](N)CCCCN)nn3)CC2)n1	-1	1	101*	10	-2	109*
Cc1c(CCOC(=O)C2C3CC4CC(C3)CC2C4)sc[n+]1CC(=O)c1ccc(Br)cc1 (stereo not given)	24	-24	47*	2	4	75*
NCCCNCCCCNCCCN	-36	36	93*	1	-3	73*
CCC(=O)NC(c1cc(Cl)c2ccccc2c1O)C1CC1 (stereo not given)	18	-18	84*	29	-1	72*
CC1(Cc2cc(Cl)ccc2C(F)(F)F)C(=O)Nc2cc(-c3ccccc3Cl)ccc21 (stereo not given)	·	·	·	-1	·	·
C#CCOc1ccc(/C=N/O)cc1Cl	-84	84*	15	2	·	·
NCCCn1c(C(=O)c2cc(Cl)c(N)c(Cl)c2)c2ccc(C(F)(F)F)cc2[n+]1[O-]	-2	2	103*	-50	1	111*
Cc1cccc(N2C(N)=C(C#N)C(C#N)(C#N)C2c2ccccc2)c1 (stereo not given)	34	-34	9	·	·	·
CCc1nc(N2CCCCC2)c2oc3ccccc3c2n1	-8	8	6	5	·	·
NC(=O)CCCn1c(C(=O)c2cc(Cl)c(N)c(Cl)c2)c2ccc(C(F)(F)F)cc2[n+]1[O-]	4	-4	97*	-41	1	93*
NC(N)=N/N=C/c1ccc(OCc2ccccc2)c(OCc2ccccc2)c1	·	·	110*	-5	-1	125*
Cc1sc2ccccc2c1CNC[C@H]1O[C@@H](n2cnc3c(N)ncnc32)[C@H](O)[C@@H]1O	10	-10	6	6	·	·
O=C(c1ccc(-c2ccccc2)cc1)N1CCN(c2ccc3c(c2)C2CC3CCN2C(=O)OCc2ccccc2)CC1 (stereo not given)	·	·	·	i	·	·
COc1ccc(C(CCN2CCCC(C)C2)c2c(OC)cc(OC)c3c(-c4ccccc4)cc(=O)oc23)cc1 (stereo not given)	1	-1	59*	35	0	45*
O=C(CCc1ccccc1)NNC(=O)c1ccccc1C(=O)O	-16	16	4	-1	·	·
COc1cc(C(=S)N2CCOCC2)ccc1OC(=O)c1ccccc1[N+](=O)[O-]	24	-24	-1	-31	·	·
O=C(OCc1cccc([N+](=O)[O-])c1)c1cccnc1Cl	22	-23	50*	-21	31*	67*

Screens from PubChem BioAssay.
